In EPA's CvTdb concentration-time database:

Legend:
Rat [1] = experiment: concentration in plasma after dosing; details: 0.5 h; dosed: 2-Methyltetrahydrofuran; 40 mg/kg; iv; Male; Harlan Sprague Dawley
Rat [2] = experiment: concentration in plasma after dosing; details: 4 h; dosed: 2-Methyltetrahydrofuran; 40 mg/kg; iv; Male; Harlan Sprague Dawley
Rat [3] = experiment: concentration in brain after dosing; details: 7 min; dosed: 2-Methyltetrahydrofuran; 40 mg/kg; iv; Male; Harlan Sprague Dawley
Rat [4] = experiment: concentration in plasma after dosing; details: 4 h; dosed: 2-Methyltetrahydrofuran; 40 mg/kg; iv; Female; Harlan Sprague Dawley
Rat [5] = experiment: concentration in plasma after dosing; details: dosed: 678-39-7, 40 mg/kg, iv, Male, F344
Rat [6] = experiment: concentration in plasma after dosing; details: 192 h; dosed: 678-39-7; 40 mg/kg; iv; Male; F344
Rat [7] = experiment: concentration in plasma after dosing; details: 192 h; dosed: 678-39-7; 12 mg/kg; iv; Male; F344
Rat [8] = experiment: concentration in kidney after dosing; details: 0.5 h; dosed: Fluorotelomer alcohol 8+2; 80 mg/kg; oral; Female; Harlan Sprague Dawley
Rat [9] = experiment: concentration in plasma after dosing; details: dosed: Fluorotelomer alcohol 8+2, 12 mg/kg, oral, Male, Harlan Sprague Dawley
Rat [10] = experiment: concentration in plasma after dosing; details: 192 h; dosed: Fluorotelomer alcohol 8+2; 24 mg/kg; oral; Male; Harlan Sprague Dawley
Rat [11] = experiment: concentration in plasma after dosing; details: 0.25 h; dosed: Gemfibrozil; 100 mg/kg; oral; Male; Sprague-Dawley
Rat [12] = experiment: concentration in plasma after dosing; details: 2 h; dosed: Gemfibrozil; 100 mg/kg; oral; Male; Sprague-Dawley
Rat [13] = experiment: concentration in plasma after dosing; details: 6 h; dosed: Gemfibrozil; 50 mg/kg; oral; Male; Sprague-Dawley
Rat [14] = experiment: concentration in plasma after dosing; details: 2 h; dosed: Gemfibrozil; 4.29 mg/kg; oral; Male; Sprague-Dawley
Rat [15] = experiment: concentration in plasma after dosing; details: 1 h; dosed: Gemfibrozil; 50 mg/kg; oral; Male; Sprague-Dawley
Rat [16] = experiment: concentration in plasma after dosing; details: 0.5 h; dosed: Perfluorohexanoic Acid; 80 mg/kg; oral; Male; Harlan Sprague Dawley
Rat [17] = experiment: concentration in kidney after dosing; details: 0.5 h; dosed: Perfluorohexanoic Acid; 80 mg/kg; oral; Male; Harlan Sprague Dawley
Rat [18] = experiment: concentration in liver after dosing; details: 1 h; dosed: Perfluorohexanoic Acid; 80 mg/kg; oral; Male; Harlan Sprague Dawley
Rat [19] = experiment: concentration in plasma after dosing; details: dosed: Perfluorohexanoic Acid, 40 mg/kg, oral, Male, Harlan Sprague Dawley
Rat [20] = experiment: concentration in plasma after dosing; details: 0.25 h; dosed: Perfluorohexanoic Acid; 40 mg/kg; iv; Male; F344
Rat [21] = experiment: concentration in plasma after dosing; details: 864 h; dosed: Perfluorooctane Sulfonate; 2 mg/kg; oral; Female; Harlan Sprague Dawley
Rat [22] = experiment: concentration in brain after dosing; details: 3360 h; dosed: Perfluorooctane Sulfonate; 20 mg/kg; oral; Male; Harlan Sprague Dawley
Rat [23] = experiment: concentration in liver after dosing; details: 3360 h; dosed: Perfluorooctane Sulfonate; 20 mg/kg; oral; Male; Harlan Sprague Dawley
Rat [24] = experiment: concentration in plasma after dosing; details: dosed: Perfluorooctane Sulfonate, 2 mg/kg, iv, Female, F344
Rat [25] = experiment: concentration in kidney after dosing; details: 6 h; dosed: Perfluorooctane Sulfonate; 2 mg/kg; oral; Female; Harlan Sprague Dawley
Rat [26] = experiment: concentration in liver after dosing; details: 1848 h; dosed: Perfluorooctane Sulfonate; 2 mg/kg; oral; Female; Harlan Sprague Dawley
Rat [27] = experiment: concentration in liver after dosing; details: 864 h; dosed: Perfluorooctane Sulfonate; 20 mg/kg; oral; Female; F344
Rat [28] = experiment: concentration in brain after dosing; details: 1848 h; dosed: Perfluorooctane Sulfonate; 20 mg/kg; oral; Male; Harlan Sprague Dawley
Rat [29] = experiment: concentration in brain after dosing; details: 864 h; dosed: Perfluorooctane Sulfonate; 20 mg/kg; oral; Female; F344
Rat [30] = experiment: concentration in liver after dosing; details: 24 h; dosed: Perfluorooctane Sulfonate; 20 mg/kg; oral; Female; F344
human = experiment: concentration in expired air after dosing; details: dosed: trichloroethylene, 100 ppm, inhalation, duration: 4 hr, person
How it was run: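 Points were largely digitised from plot screenshots with WebPlotDigitizer or otherwise copied from tables, and they remain in the units each source reported. They come from published in vivo toxicokinetic studies and two structured collections. Sampling and analytical methods follow each source and were often not reported.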

CC1CCCO1 (stereo not drawn) [2-Methyltetrahydrofuran]
Details | concentration in brain [ng/mL] | concentration in plasma [ng/mL]
Rat [1] | – | 25600
Rat [2] | – | 1880
Rat [3] | 29000 | –
Rat [4] | – | 186

O=C(O)CCC(F)(F)C(F)(F)C(F)(F)C(F)(F)C(F)(F)C(F)(F)C(F)(F)F [Fluorotelomer acid 7+3]
concentration in plasma [ng/mL]
Details | 0.5 h | 3 h | 5 min | 9 h
Rat [5] | – | 3090 | 25.4 | –
Rat [9] | 133 | – | – | 218

Details | concentration in kidney [ng/g] | concentration in plasma [ng/mL]
Rat [6] | – | 48.1
Rat [7] | – | 8.6
Rat [8] | 357 | –
Rat [10] | – | 40.8

Cc1ccc(C)c(OCCCC(C)(C)C(=O)O)c1 [Gemfibrozil]
Details | concentration in plasma [ng/mL]
Rat [11] | 35700
Rat [12] | 10700
Rat [13] | 7260
Rat [14] | 234
Rat [15] | 7680

O=C(O)C(F)(F)C(F)(F)C(F)(F)C(F)(F)C(F)(F)F [Perfluorohexanoic Acid]
Details | concentration in kidney [ng/g] | concentration in liver [ng/g] | concentration in plasma [ng/mL]
Rat [16] | – | – | 105000
Rat [17] | 69600 | – | –
Rat [18] | – | 88800 | –
Rat [20] | – | – | 7150

Rat [19]
Details | concentration in plasma [ng/mL]
0.5 h | 59900
9 h | 9200

O=S(=O)([O-])C(F)(F)C(F)(F)C(F)(F)C(F)(F)C(F)(F)C(F)(F)C(F)(F)C(F)(F)F [Perfluorooctane Sulfonate]
Details | concentration in brain [ng/g] | concentration in kidney [ng/g] | concentration in liver [ng/g] | concentration in plasma [ng/mL]
Rat [21] | – | – | – | 1480
Rat [22] | 1260 | – | – | –
Rat [23] | – | – | 15700 | –
Rat [25] | – | 4220 | – | –
Rat [26] | – | – | 5940 | –
Rat [27] | – | – | 71400 | –
Rat [28] | 1320 | – | – | –
Rat [29] | 2730 | – | – | –
Rat [30] | – | – | 167000 | –

Rat [24]
Details | concentration in plasma [ng/mL]
5 min | 5510
24 h | 4250
1704 h | 232

ClC=C(Cl)Cl [trichloroethylene]
human
Details | concentration in expired air
0 h | 1940 nM
0.053 h | 22.4 ppm
0.17 h | 302 nM
0.2372 h | 3.23 ppm
0.3175 h | 7.33 ppm
0.4773 h | 6.01 ppm
0.5 h | 200 nM
0.5703 h | 2.6 ppm
0.97 h | 1.56 ppm
1 h | 129 nM
1.022 h | 2.96 ppm
1.5 h | 101 nM
2 h | 79 nM
2.009 h | 0.691 ppm
2.015 h | 1.22 ppm
2.5 h | 62 nM
3 h | 61 nM
3.5 h | 54 nM
4 h | 49 nM
4.021 h | 0.521 ppm
4.039 h | 1.03 ppm
4.5 h | 43 nM
5 h | 42 nM
5.996 h | 0.868 ppm
6 h | 33 nM
6.02 h | 0.517 ppm
7 h | 27 nM
7.979 h | 0.777 ppm
8 h | 21 nM
9 h | 21 nM
10 h | 16 nM
10.1 h | 0.554 ppm
326 s | 12.3 ppm
